# Assay results: ChEMBL document CHEMBL4014308, “Amphiphilic Tobramycin-Lysine Conjugates Sensitize Multidrug Resistant Gram-Negative Bacteria to Rifampicin and Minocycline” (J Med Chem, 2017)
# Calls of active or inactive are those of the source. No cut-off for these calls is given here.
# What was measured:
# Assay type in all cases: functional
# Pseudomonas aeruginosa [1] = test: Antibacterial activity against Pseudomonas aeruginosa PAO1 after 18 hrs by microtiter dilution assay
# Method in brief: (§1)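 Broth microdilution following CLSI guidelines. An overnight culture was adjusted to 0.5 McFarland in saline, then diluted 1:50 in Mueller-Hinton broth. This inoculum was added in equal volume to 2-fold serial dilutions of agent in MHB and incubated 18 h at 37 °C. MIC was the lowest concentration with no visible growth.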
# Pseudomonas aeruginosa [2] = test: Antibacterial activity against multidrug/extremely drug-resistant/colistin-susceptible Pseudomonas aeruginosa isolate 101885 after 18 hrs by microtiter dilution assay; details: isolate 101885, 18 h; method in brief: as §1
# Pseudomonas aeruginosa [3] = test: Antibacterial activity against multidrug/extremely drug-resistant/colistin-susceptible Pseudomonas aeruginosa isolate P264-104354 after 18 hrs by microtiter dilution assay; details: isolate P264-104354, 18 h; method in brief: as §1
# Pseudomonas aeruginosa [4] = test: Antibacterial activity against multidrug/extremely drug-resistant/colistin-susceptible Pseudomonas aeruginosa isolate 100036 after 18 hrs by microtiter dilution assay; details: isolate 100036, 18 h; method in brief: as §1
# Pseudomonas aeruginosa [5] = test: Antibacterial activity against multidrug/extremely drug-resistant/colistin-resistant Pseudomonas aeruginosa isolate 91433 after 18 hrs by microtiter dilution assay; details: isolate 91433, 18 h; method in brief: as §1
# Pseudomonas aeruginosa [6] = test: Antibacterial activity against multidrug/extremely drug-resistant/colistin-susceptible Pseudomonas aeruginosa isolate P259-96918 after 18 hrs by microtiter dilution assay; details: isolate P259-96918, 18 h; method in brief: as §1
# Pseudomonas aeruginosa [7] = test: Antibacterial activity against multidrug/extremely drug-resistant/colistin-resistant Pseudomonas aeruginosa isolate 101243 after 18 hrs by microtiter dilution assay; details: isolate 101243, 18 h; method in brief: as §1
# Pseudomonas aeruginosa [8] = test: Antibacterial activity against multidrug/extremely drug-resistant/colistin-susceptible Pseudomonas aeruginosa isolate P262-101856 after 18 hrs by microtiter dilution assay; details: isolate P262-101856, 18 h; method in brief: as §1
# Escherichia coli [9] = test: Antibacterial activity against amikacin-resistant Escherichia coli isolate CAN-ICU 63074 after 18 hrs by microtiter dilution assay; details: isolate CAN-ICU 63074, 18 h; method in brief: as §1
# [10] = tested on: Staphylococcus epidermidis; test: Antibacterial activity against methicillin-resistant Staphylococcus epidermidis isolate CAN-ICU 61589 after 18 hrs by microtiter dilution assay; details: isolate CAN-ICU 61589, 18 h; method in brief: as §1
# [11] = tested on: Stenotrophomonas maltophilia; test: Antibacterial activity against Stenotrophomonas maltophilia isolate CAN-ICU 62584 after 18 hrs by microtiter dilution assay; details: isolate CAN-ICU 62584, 18 h
# Method in brief: (§2)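 Broth microdilution per CLSI. Overnight culture adjusted to 0.5 McFarland in saline, diluted 1:50 in Mueller-Hinton broth, and added to an equal volume of 2-fold serial compound dilutions in MHB. Incubated 18 h at 37 °C. MIC taken as the lowest concentration with no visible growth.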
# Enterococcus faecium = test: Antibacterial activity against Enterococcus faecium ATCC 27270 after 18 hrs by microtiter dilution assay; details: ATCC 27270, 18 h; method in brief: as §2
# Escherichia coli [12] = test: Antibacterial activity against Escherichia coli ATCC 25922 after 18 hrs by microtiter dilution assay; details: ATCC 25922, 18 h; method in brief: as §1
# Escherichia coli [13] = test: Antibacterial activity against gentamicin/tobramycin/ciprofloxacin-resistant Escherichia coli isolate CANWARD-2011 97615 harboring AAC3-2A after 18 hrs by microtiter dilution assay; details: isolate CANWARD-2011 97615, 18 h; method in brief: as §1
# Acinetobacter baumannii = test: Antibacterial activity against Acinetobacter baumannii isolate CAN-ICU 63169 after 18 hrs by microtiter dilution assay; details: isolate CAN-ICU 63169, 18 h; method in brief: as §2
# Pseudomonas aeruginosa [14] = test: Antibacterial activity against gentamicin-resistant Pseudomonas aeruginosa isolate CAN-ICU 62308 after 18 hrs by microtiter dilution assay; details: isolate CAN-ICU 62308, 18 h; method in brief: as §1
# Enterococcus faecalis = test: Antibacterial activity against Enterococcus faecalis ATCC 29212 after 18 hrs by microtiter dilution assay; details: ATCC 29212, 18 h; method in brief: as §2
# Staphylococcus aureus [15] = test: Antibacterial activity against methicillin resistant Staphylococcus aureus ATCC 33592 after 18 hrs by microtiter dilution assay; details: ATCC 33592, 18 h; method in brief: as §1
# Streptococcus pneumoniae = test: Antibacterial activity against Streptococcus pneumoniae ATCC 49619 after 18 hrs by microtiter dilution assay; details: ATCC 49619, 18 h; method in brief: as §2
# Pseudomonas aeruginosa [16] = test: Synergistic antibacterial activity against Pseudomonas aeruginosa PAO1 after 18 hrs in presence of minocycline by checkerboard assay
# Method in brief: (§3)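 Checkerboard in MHB: antibiotic diluted along one axis and adjuvant along the other (10 × 7 matrix). Inoculum was a 1:50 dilution in MHB of a 0.5 McFarland saline suspension; incubated 18 h at 37 °C. Each FIC = concentration in the no-growth well divided by the MIC alone; FIC index = sum of both FICs. ≤0.5 synergy, 0.5–4 no interaction, ≥4 antagonism.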
# Staphylococcus aureus [17] = test: Antibacterial activity against Staphylococcus aureus ATCC 29213 after 18 hrs by microtiter dilution assay; details: ATCC 29213, 18 h; method in brief: as §1
# [18] = tested on: Staphylococcus epidermidis; test: Antibacterial activity against methicillin-susceptible Staphylococcus epidermidis isolate CANWARD-2008 81388 after 18 hrs by microtiter dilution assay; details: isolate CANWARD-2008 81388, 18 h; method in brief: as §1
# Escherichia coli [19] = test: Antibacterial activity against gentamicin-resistant Escherichia coli isolate CAN-ICU 61714 after 18 hrs by microtiter dilution assay; details: isolate CAN-ICU 61714, 18 h; method in brief: as §1
# Pseudomonas aeruginosa [20] = test: Synergistic antibacterial activity against Pseudomonas aeruginosa PAO1 after 18 hrs in presence of rifampicin by checkerboard assay; method in brief: as §3
# Pseudomonas aeruginosa [21] = test: Antibacterial activity against Pseudomonas aeruginosa ATCC 27853 after 18 hrs by microtiter dilution assay; details: ATCC 27853, 18 h; method in brief: as §2
# Pseudomonas aeruginosa [22] = test: Antibacterial activity against gentamicin/tobramycin-resistant Pseudomonas aeruginosa isolate CANWARD-2011 96846 after 18 hrs by microtiter dilution assay; details: isolate CANWARD-2011 96846, 18 h; method in brief: as §1
# Klebsiella pneumoniae = test: Antibacterial activity against Klebsiella pneumoniae ATCC 13883 after 18 hrs by microtiter dilution assay; details: ATCC 13883, 18 h; method in brief: as §2
Compound,"MIC (Pseudomonas aeruginosa [1]; PAO1, 18 h)",MIC (Pseudomonas aeruginosa [2]),MIC (Pseudomonas aeruginosa [3]),MIC (Pseudomonas aeruginosa [4]),MIC (Pseudomonas aeruginosa [5]),MIC (Pseudomonas aeruginosa [6]),MIC (Pseudomonas aeruginosa [7]),MIC (Pseudomonas aeruginosa [8]),further results
CO[C@@H]1[C@@H](OC(N)=O)[C@@H](O)[C@H](Oc2ccc3c(O)c(NC(=O)c4ccc(O)c(CC=C(C)C)c4)c(=O)oc3c2C)OC1(C)C [NOVOBIOCIN],1020 µg/mL,–,–,–,–,–,–,–,–
O=C(N[C@H](CO)[C@H](O)c1ccc([N+](=O)[O-])cc1)C(Cl)Cl [CHLORAMPHENICOL],64 µg/mL,512 µg/mL,1020 µg/mL,> 512 µg/mL,16 µg/mL,512 µg/mL,4 µg/mL,1020 µg/mL,–
COc1c(N2C[C@@H]3CCCN[C@@H]3C2)c(F)cc2c(=O)c(C(=O)O)cn(C3CC3)c12 [MOXIFLOXACIN],1 µg/mL,64 µg/mL,128 µg/mL,128 µg/mL,8 µg/mL,512 µg/mL,4 µg/mL,128 µg/mL,–
NC[C@H]1O[C@H](O[C@H]2[C@H](O)[C@@H](O[C@H]3O[C@H](CO)[C@@H](O)[C@H](N)[C@H]3O)[C@H](N)C[C@@H]2N)[C@H](O)[C@@H](O)[C@@H]1O [KANAMYCIN],64 µg/mL,–,–,–,–,–,–,–,–
NCC[C@H](O)C(=O)N[C@@H]1C[C@H](N)[C@@H](O[C@H]2O[C@H](CN)[C@@H](O)[C@H](O)[C@H]2O)[C@H](O)[C@H]1O[C@H]1O[C@H](CO)[C@@H](O)[C@H](N)[C@H]1O [AMIKACIN],1 µg/mL,–,–,–,–,–,–,–,MIC (Escherichia coli [9]): 32 µg/mL
CC(C)(O/N=C(\C(=O)N[C@@H]1C(=O)N2C(C(=O)[O-])=C(C[n+]3ccccc3)CS[C@H]12)c1csc(N)n1)C(=O)O [CEFTAZIDIME],2 µg/mL,8 µg/mL,64 µg/mL,8 µg/mL,256 µg/mL,512 µg/mL,64 µg/mL,16 µg/mL,MIC [10]: > 32 µg/mL
C[C@@H](O)[C@H]1C(=O)N2C(C(=O)O)=C(S[C@@H]3CN[C@H](C(=O)N(C)C)C3)[C@H](C)[C@H]12 [MEROPENEM],0.5 µg/mL,–,–,–,–,–,–,–,–
CN[C@H](CC(C)C)C(=O)N[C@H]1C(=O)N[C@@H](CC(N)=O)C(=O)N[C@H]2C(=O)N[C@H]3C(=O)N[C@H](C(=O)N[C@H](C(=O)O)c4cc(O)cc(O)c4-c4cc3ccc4O)[C@H](O)c3ccc(c(Cl)c3)Oc3cc2cc(c3O[C@@H]2O[C@H](CO)[C@@H](O)[C@H](O)[C@H]2O[C@H]2C[C@](C)(N)[C@H](O)[C@H](C)O2)Oc2ccc(cc2Cl)[C@H]1O [VANCOMYCIN],> 1020 µg/mL,–,–,–,–,–,–,–,–
COc1cc(Cc2cnc(N)nc2N)cc(OC)c1OC [TRIMETHOPRIM],256 µg/mL,> 512 µg/mL,256 µg/mL,256 µg/mL,512 µg/mL,512 µg/mL,1020 µg/mL,> 1020 µg/mL,–
O=C(O)c1cn(C2CC2)c2cc(N3CCNCC3)c(F)cc2c1=O [CIPROFLOXACIN],–,32 µg/mL,32 µg/mL,64 µg/mL,–,128 µg/mL,–,32 µg/mL,–
Cl.Cl.Cl.Cl.Cl.Cl.Cl.NCCCC[C@H](N)C(=O)N(CCCCO[C@@H]1[C@@H](O[C@H]2O[C@H](CO)[C@@H](O)[C@H](N)[C@H]2O)[C@H](N)C[C@H](N)[C@H]1O[C@H]1O[C@H](CN)[C@@H](O)C[C@H]1N)Cc1c2ccccc2c(Cl)c2ccccc12,> 512 µg/mL,256 µg/mL,> 512 µg/mL,> 512 µg/mL,32 µg/mL,> 512 µg/mL,256 µg/mL,> 512 µg/mL,MIC [11]: > 128 µg/mL; MIC (Enterococcus faecium): > 128 µg/mL; MIC (Escherichia coli [12]): 32 µg/mL; MIC (Escherichia coli [13]): 64 µg/mL; MIC (Acinetobacter baumannii): > 128 µg/mL; MIC (Pseudomonas aeruginosa [14]): 64 µg/mL; MIC (Enterococcus faecalis): > 128 µg/mL; MIC (Staphylococcus aureus [15]): 64 µg/mL; MIC (Streptococcus pneumoniae): > 128 µg/mL; Activity (Pseudomonas aeruginosa [16]): inactive; MIC (Escherichia coli [9]): 64 µg/mL; MIC (Staphylococcus aureus [17]): 64 µg/mL; MIC [18]: 16 µg/mL; MIC (Escherichia coli [19]): 64 µg/mL; Activity (Pseudomonas aeruginosa [20]): inactive; MIC (Pseudomonas aeruginosa [21]): > 128 µg/mL; MIC (Pseudomonas aeruginosa [22]): > 128 µg/mL; MIC (Klebsiella pneumoniae): 128 µg/mL; MIC [10]: 32 µg/mL
"Cl.Cl.Cl.Cl.Cl.Cl.Cl.NCCCC[C@H](N)C(=O)N(CCCCCCCCOC1[C@@H](O[C@H]2O[C@H](CO)[C@@H](O)[C@H](N)[C@H]2O)[C@H](N)C[C@H](N)[C@H]1O[C@H]1O[C@H](CN)[C@@H](O)C[C@H]1N)Cc1c2ccccc2c(Cl)c2ccccc12 (single isomer, unassigned)",128 µg/mL,64 µg/mL,256 µg/mL,512 µg/mL,8 µg/mL,512 µg/mL,32 µg/mL,128 µg/mL,MIC [11]: > 128 µg/mL; MIC (Enterococcus faecium): 16 µg/mL; MIC (Escherichia coli [12]): 16 µg/mL; MIC (Escherichia coli [13]): 32 µg/mL; MIC (Acinetobacter baumannii): > 128 µg/mL; MIC (Pseudomonas aeruginosa [14]): 16 µg/mL; MIC (Enterococcus faecalis): 64 µg/mL; MIC (Staphylococcus aureus [15]): 16 µg/mL; MIC (Streptococcus pneumoniae): 128 µg/mL; Activity (Pseudomonas aeruginosa [16]): Active; MIC (Escherichia coli [9]): 128 µg/mL; MIC (Staphylococcus aureus [17]): 16 µg/mL; MIC [18]: 8 µg/mL; MIC (Escherichia coli [19]): 32 µg/mL; Activity (Pseudomonas aeruginosa [20]): Active; MIC (Pseudomonas aeruginosa [21]): > 128 µg/mL; MIC (Pseudomonas aeruginosa [22]): 64 µg/mL; MIC (Klebsiella pneumoniae): > 128 µg/mL; MIC [10]: 8 µg/mL
GENTAMICIN,–,–,–,–,–,–,–,–,MIC (Pseudomonas aeruginosa [1]): 1 µg/mL
CC[C@H]1OC(=O)[C@H](C)[C@@H](O[C@H]2C[C@@](C)(OC)[C@@H](O)[C@H](C)O2)[C@H](C)[C@@H](O[C@@H]2O[C@H](C)C[C@H](N(C)C)[C@H]2O)[C@](C)(O)C[C@@H](C)C(=O)[C@H](C)[C@@H](O)[C@]1(C)O [ERYTHROMYCIN],256 µg/mL,256 µg/mL,256 µg/mL,256 µg/mL,512 µg/mL,256 µg/mL,1020 µg/mL,1020 µg/mL,–
Cc1nnc(SCC2=C(C(=O)O)N3C(=O)[C@@H](NC(=O)Cn4cnnn4)[C@H]3SC2)s1 [CEFAZOLIN],–,–,–,–,–,–,–,–,MIC (Escherichia coli [9]): 32 µg/mL; MIC (Escherichia coli [19]): 32 µg/mL; MIC [10]: > 32 µg/mL
